# Source: ChEMBL document CHEMBL1150800, “Multiple-dose escalation study of the safety, pharmacokinetics, and biologic activity of oral AMD070, a selective CXCR4 receptor inhibitor, in human subjects” (Antimicrob Agents Chemother, 2007)
# Columns and labels:
# [1] = tested on: Human immunodeficiency virus 1; test: Antiviral activity against HIV1 NL4.3 in human MT4 cells; format: functional, organism-based; conditions: Human immunodeficiency virus 1, MT4
# [2] = Oral bioavailability in rat; format: ADME, organism-based; conditions: in vivo
# [3] = Oral bioavailability in dog; format: ADME, organism-based, Canis lupus familiaris; conditions: in vivo
# [4] = Half life in rat; format: ADME, organism-based; conditions: in vivo
# [5] = Half life in dog; format: ADME, organism-based, Canis lupus familiaris; conditions: in vivo
# [6] = Terminal half life in rat; format: ADME, organism-based; conditions: in vivo
# [7] = Terminal half life in dog; format: ADME, organism-based, Canis lupus familiaris; conditions: in vivo
# [8] = Tmax in fasting healthy human at 50 mg, po administered as single dose; format: ADME, organism-based; conditions: in vivo
# How it was run: (§1)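 Healthy male volunteers, three per cohort, took one oral dose after an 8-h overnight fast and stayed fasting until 1 h post-dose. Tmax came from per-subject noncompartmental analysis, summarized by cohort.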
# [9] = Cmax in fasting healthy human at 50 mg, po administered as single dose; format: ADME, organism-based; parameters: dose 50 mg, route oral; conditions: in vivo
# How it was run: (§2)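 Healthy male volunteers, three per cohort, one oral dose after 8-h overnight fast, fasting kept until 1 h post-dose. Plasma sampled predose and at 0.5, 1, 1.5, 2, 3, 4, 6, 8, 12, 16, 20, 24 h. Levels by validated HPLC-MS/MS (liquid-liquid extraction, positive-ion electrospray). Noncompartmental analysis, log-linear trapezoidal AUC, summarized per cohort.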
# [10] = Drug level in fasting healthy human at 50 mg, po administered as single dose after 12 hrs; format: ADME, organism-based; conditions: in vivo, read-out: Drug uptake; how it was run: as §2
# Homo sapiens [11] = test: Apparent volume of distribution in fasting healthy human at 50 mg, po administered as single dose after 12 hrs; format: ADME, organism-based; conditions: in vivo; how it was run: as §2
# Homo sapiens [12] = test: Half life in fasting healthy human at 50 mg, po administered as single dose after 12 hrs; format: ADME, organism-based; conditions: in vivo; how it was run: as §2
# [13] = Tmax in fasting healthy human at 100 mg, po administered as single dose; format: ADME, organism-based; conditions: in vivo; how it was run: as §2
# [14] = Cmax in fasting healthy human at 100 mg, po administered as single dose; format: ADME, organism-based; parameters: dose 100 mg, route oral; conditions: in vivo; how it was run: as §2
# [15] = Drug level in fasting healthy human at 100 mg, po administered as single dose after 12 hrs; format: ADME, organism-based; conditions: in vivo, read-out: Drug uptake; how it was run: as §2
# Homo sapiens [16] = test: AUC ( 0 to infinity) in fasting healthy human at 100 mg, po administered as single dose after 12 hrs; format: ADME, organism-based, Plasma; parameters: dose 100 mg, route oral, time infinity; conditions: in vivo; how it was run: as §2
# Homo sapiens [17] = test: Apparent volume of distribution in fasting healthy human at 100 mg, po administered as single dose after 12 hrs; format: ADME, organism-based; conditions: in vivo; how it was run: as §2
# Homo sapiens [18] = test: Half life in fasting healthy human at 100 mg, po administered as single dose after 12 hrs; format: ADME, organism-based; conditions: in vivo; how it was run: as §2
# [19] = Tmax in fasting healthy human at 200 mg, po administered as single dose; format: ADME, organism-based; conditions: in vivo
# How it was run: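 Healthy male volunteers (cohort C, n=3) took one oral dose after an 8-h overnight fast and kept fasting to 1 h post-dose. Drug was measured by validated HPLC-MS/MS (positive electrospray), and Tmax was taken by noncompartmental analysis of individual curves.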
# [20] = Cmax in fasting healthy human at 200 mg, po administered as single dose; format: ADME, organism-based; parameters: dose 200 mg, route oral; conditions: in vivo; how it was run: as §2
# [21] = Drug level in fasting healthy human at 200 mg, po administered as single dose after 12 hrs; format: ADME, organism-based; conditions: in vivo, read-out: Drug uptake; how it was run: as §2
# Homo sapiens [22] = test: AUC ( 0 to infinity) in fasting healthy human at 200 mg, po administered as single dose after 12 hrs; format: ADME, organism-based, Plasma; parameters: dose 200 mg, route oral, time infinity; conditions: in vivo; how it was run: as §2
# Homo sapiens [23] = test: Apparent volume of distribution in fasting healthy human at 200 mg, po administered as single dose after 12 hrs; format: ADME, organism-based; conditions: in vivo; how it was run: as §2
# [24] = Tmax in fasting healthy human at 400 mg, po administered as single dose; format: ADME, organism-based; conditions: in vivo; how it was run: as §1
# [25] = Cmax in fasting healthy human at 400 mg, po administered as single dose; format: ADME, organism-based; parameters: dose 400 mg, route oral; conditions: in vivo; how it was run: as §2
# [26] = Drug level in fasting healthy human at 400 mg, po administered as single dose after 12 hrs; format: ADME, organism-based; conditions: in vivo, read-out: Drug uptake; how it was run: as §2
structure (smiles),measurement,setting,value
NCCCCN(Cc1nc2ccccc2[nH]1)[C@H]1CCCc2cccnc21 [MAVORIXAFOR],EC90,[1],0.044 µg/mL
same,IC50,[1],0.0023 µg/mL
same,bioavailability,[2],20%
same,bioavailability,[3],80%
same,half-life,[4],1.4 h
same,half-life,[5],0.7 h
same,half-life,[6],10 h
same,half-life,[7],10 h
same,Tmax,[8],1.5 h
same,Cmax,[9],159 ng/mL
same,concentration at 12 h,[10],1.5 ng/mL
same,Vd,Homo sapiens [11],3620 L
same,t1/2,Homo sapiens [12],10.8 h
same,Tmax,[13],1.5 h
same,Cmax,[14],276 ng/mL
same,concentration at 12 h,[15],2.1 ng/mL
same,AUC,Homo sapiens [16],358 ng·h/mL
same,Vd,Homo sapiens [17],3940 L
same,t1/2,Homo sapiens [18],7.6 h
same,Tmax,[19],1 h
same,Cmax,[20],995 ng/mL
same,concentration at 12 h,[21],11.6 ng/mL
same,AUC,Homo sapiens [22],1695 ng·h/mL
same,Vd,Homo sapiens [23],2152 L
same,Tmax,[24],1.5 h
same,Cmax,[25],1400 ng/mL
same,concentration at 12 h,[26],44.6 ng/mL
